Data published in ChEMBL document CHEMBL4308878, “Discovery of covalent enzyme inhibitors using virtual docking of covalent fragments” (Bioorg Med Chem Lett, 2019).
The source made the active and inactive calls. The rule behind the calls is not given here.

Tests used:
Procathepsin L [1] = biological target: T1, Procathepsin L (Homo sapiens, UniProt P07711); assay: Inhibition of human liver cathepsin L assessed as ratio of Kinact to Ki using Z-FR-AMC as substrate measured at 1 min interval for 20 mins followed by every 15 mins for 2 hrs by fluorescence assay
Target sequence in this assay (P07711 114-333 limits assumed): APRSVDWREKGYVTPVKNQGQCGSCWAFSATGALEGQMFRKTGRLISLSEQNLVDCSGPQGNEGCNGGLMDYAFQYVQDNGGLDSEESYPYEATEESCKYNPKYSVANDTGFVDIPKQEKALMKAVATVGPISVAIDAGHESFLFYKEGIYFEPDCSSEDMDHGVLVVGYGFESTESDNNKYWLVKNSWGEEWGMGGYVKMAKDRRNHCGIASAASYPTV

Procathepsin L [2] = biological target: T1, Procathepsin L; assay: Competitive inhibition of human liver cathepsin L using Z-FR-AMC as substrate measured at 1 min interval for 20 mins followed by every 15 mins for 2 hrs by fluorescence assay
Cathepsin B [3] = biological target: T2, Cathepsin B (Homo sapiens, UniProt P07858); assay: Inhibition of human liver cathepsin B using Z-Arg-Arg-AMC as substrate measured at 1 min interval for 20 mins followed by every 15 mins for 2 hrs by fluorescence assay
Cathepsin B [4] = biological target: T2, Cathepsin B; assay: Inhibition of human liver cathepsin B using Z-Arg-Arg-AMC as substrate preincubated for 60 mins followed by substrate addition and measured at 1 min interval for 20 mins consecutively at every 15 mins for 2 hrs by fluorescence assay
[5] = biological target: T3, Calpain-1 catalytic subunit (Homo sapiens) (UniProt P07384); assay: Inhibition of human calpain1 using Suc-Leu-Tyr-AMC as substrate measured at 1 min interval for 20 mins followed by every 15 mins for 2 hrs by fluorescence assay
T3 sequence (whole entry): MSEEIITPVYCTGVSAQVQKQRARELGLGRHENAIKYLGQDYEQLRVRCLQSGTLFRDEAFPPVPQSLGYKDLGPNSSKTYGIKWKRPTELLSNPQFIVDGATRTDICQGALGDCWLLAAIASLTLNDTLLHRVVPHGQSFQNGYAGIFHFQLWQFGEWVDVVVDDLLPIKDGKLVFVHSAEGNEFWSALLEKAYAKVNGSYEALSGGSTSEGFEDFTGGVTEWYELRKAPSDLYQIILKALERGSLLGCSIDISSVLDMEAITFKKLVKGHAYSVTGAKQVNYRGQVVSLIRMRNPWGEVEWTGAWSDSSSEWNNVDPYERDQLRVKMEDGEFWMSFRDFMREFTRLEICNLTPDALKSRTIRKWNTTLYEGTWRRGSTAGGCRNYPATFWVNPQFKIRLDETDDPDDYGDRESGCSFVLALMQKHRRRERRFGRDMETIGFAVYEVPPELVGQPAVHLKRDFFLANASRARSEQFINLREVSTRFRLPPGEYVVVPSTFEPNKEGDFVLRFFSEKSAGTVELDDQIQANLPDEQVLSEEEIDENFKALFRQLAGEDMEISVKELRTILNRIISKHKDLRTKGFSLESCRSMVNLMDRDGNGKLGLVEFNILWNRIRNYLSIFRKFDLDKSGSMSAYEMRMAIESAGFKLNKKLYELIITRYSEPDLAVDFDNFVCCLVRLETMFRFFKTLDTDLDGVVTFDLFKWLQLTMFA

[6] = biological target: T3, Calpain-1 catalytic subunit (Homo sapiens); assay: Inhibition of human calpain1 using Suc-Leu-Tyr-AMC as substrate preincubated for 60 mins followed by substrate addition and measured at 1 min interval for 20 mins consecutively at every 15 mins for 2 hrs by fluorescence assay
[7] = biological target: T4, Ubiquitin carboxyl-terminal hydrolase 8 (Homo sapiens) (UniProt P40818); assay: Inhibition of recombinant USP8 catalytic domain (unknown origin) using Ubiquitin-Lys-TAMRA as substrate measured at 6 mins interval for 4 hrs by fluorescence assay
T4 sequence (whole entry): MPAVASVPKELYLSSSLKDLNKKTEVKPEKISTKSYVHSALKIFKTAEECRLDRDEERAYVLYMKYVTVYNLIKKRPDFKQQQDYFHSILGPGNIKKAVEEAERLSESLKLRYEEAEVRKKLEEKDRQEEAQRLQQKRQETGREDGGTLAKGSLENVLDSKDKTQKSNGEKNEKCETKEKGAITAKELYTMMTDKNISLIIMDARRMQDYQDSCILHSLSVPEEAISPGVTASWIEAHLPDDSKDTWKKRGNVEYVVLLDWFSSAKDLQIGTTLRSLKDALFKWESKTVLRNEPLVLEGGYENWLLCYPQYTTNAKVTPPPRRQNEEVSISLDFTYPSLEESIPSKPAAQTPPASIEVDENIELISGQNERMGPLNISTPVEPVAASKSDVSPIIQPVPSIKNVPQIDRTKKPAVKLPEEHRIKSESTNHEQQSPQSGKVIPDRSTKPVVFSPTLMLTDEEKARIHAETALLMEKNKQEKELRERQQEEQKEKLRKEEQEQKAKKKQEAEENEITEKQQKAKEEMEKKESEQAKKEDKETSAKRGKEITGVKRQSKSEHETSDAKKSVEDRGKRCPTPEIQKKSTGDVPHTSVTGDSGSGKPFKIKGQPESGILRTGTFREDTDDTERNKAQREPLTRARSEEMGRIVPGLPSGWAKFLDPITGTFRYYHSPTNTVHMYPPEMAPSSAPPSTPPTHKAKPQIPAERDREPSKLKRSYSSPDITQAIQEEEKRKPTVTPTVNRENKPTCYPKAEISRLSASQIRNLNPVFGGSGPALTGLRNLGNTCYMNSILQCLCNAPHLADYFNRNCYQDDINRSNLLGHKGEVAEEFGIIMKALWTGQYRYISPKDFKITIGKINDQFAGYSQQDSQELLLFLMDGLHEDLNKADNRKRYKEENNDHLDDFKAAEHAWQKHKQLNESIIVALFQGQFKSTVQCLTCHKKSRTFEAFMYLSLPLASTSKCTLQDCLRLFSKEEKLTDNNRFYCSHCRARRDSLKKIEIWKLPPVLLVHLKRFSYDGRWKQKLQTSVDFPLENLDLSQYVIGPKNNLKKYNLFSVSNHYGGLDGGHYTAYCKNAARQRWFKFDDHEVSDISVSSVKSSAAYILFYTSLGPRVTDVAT

[8] = biological target: T4, Ubiquitin carboxyl-terminal hydrolase 8 (Homo sapiens); assay: Inhibition of recombinant USP8 catalytic domain (unknown origin) using Ubiquitin-Lys-TAMRA as substrate preincubated for 60 mins followed by substrate addition and measured at 6 mins interval for 4 hrs by fluorescence assay
Procathepsin L [9] = biological target: T1, Procathepsin L; assay: Irreversible inhibition of human liver cathepsin L at 50 uM using Z-FR-AMC as substrate preincubated for 3 hrs followed by compound washout measured by gel filtration assay
In short: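 Cathepsin L (10 nM) was preincubated with inhibitor (50 μM), then passed through a gel-filtration spin column to remove free compound. Flow-through aliquots were assayed for recovery of enzyme activity at several time points.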
Target sequence in this assay (P07711 114-333 limits assumed): as the sequence (P07711 114-333 limits assumed) above

Cathepsin B [10] = biological target: T2, Cathepsin B; assay: Inhibition of cathepsin B (unknown origin) using Z-Arg-Arg-AMC as substrate after 5 mins by fluorimetric method
Cathepsin B [11] = biological target: T2, Cathepsin B; assay: Inhibition of cathepsin B (unknown origin) assessed as ratio of Kinact to Ki using Z-Arg-Arg-AMC as substrate after 5 mins by fluorimetric method
Procathepsin L [12] = biological target: T1, Procathepsin L; assay: Inhibition of cathepsin L (unknown origin) using Z-Phe-Arg-AMC as substrate after 5 mins by fluorimetric method
Procathepsin L [13] = biological target: T1, Procathepsin L; assay: Inhibition of cathepsin L (unknown origin) assessed as ratio of Kinact to Ki using Z-Phe-Arg-AMC as substrate after 5 mins by fluorimetric method
Target sequence in this assay (P07711 114-333 limits assumed): as the sequence (P07711 114-333 limits assumed) above

Procathepsin L [14] = biological target: T1, Procathepsin L; assay: Inhibition of human liver cathepsin L using Z-FR-AMC as substrate measured at 1 min interval for 20 mins followed by every 15 mins for 2 hrs by fluorescence assay

| SMILES | Ki (Cathepsin B [10]) [µM] | Kinact (Cathepsin B [10]) [s⁻¹] | Ratio (Cathepsin B [11]) [M⁻¹ s⁻¹] | Ki (Procathepsin L [12]) [µM] | Kinact (Procathepsin L [12]) [s⁻¹] | Ratio (Procathepsin L [13]) [M⁻¹ s⁻¹] | further results |
| --- | --- | --- | --- | --- | --- | --- | --- |
| CS(=O)(=O)/C=C/CNC(=O)COc1ccc(Br)cc1Br |  |  |  |  |  |  | Ratio (Procathepsin L [1]): 5 M⁻¹ s⁻¹; Ki (Procathepsin L [2]): 59 µM; Kinact (Procathepsin L [2]): 0.0003 s⁻¹; inhibition (Cathepsin B [3]): inactive; inhibition (Cathepsin B [4]): inactive; inhibition [5]: inactive; inhibition [6]: inactive; inhibition [7]: inactive; inhibition [8]: inactive; inhibition (Procathepsin L [9]): Active |
| O=C(N[C@H](/C=C/S(=O)(=O)c1ccccc1)CCc1ccccc1)[C@H](Cc1ccccc1)NC(=O)N1CCOCC1 | 11 | 0.17 | 15500 | 1 | 0.24 | 240000 |  |
| O=C(N[C@H](/C=C/S(=O)(=O)c1ccccc1)CCc1ccccc1)[C@H](Cc1cc(I)c(O)c(I)c1)NC(=O)N1CCOCC1 | 0.34 | 0.36 | 1.06e+06 | 0.72 | 0.28 | 389000 |  |
| C[C@@H](Oc1ccc(Br)cc1Br)C(=O)NC/C=C/S(C)(=O)=O |  |  |  |  |  |  | Ki (Procathepsin L [14]): 146 µM; Kinact (Procathepsin L [14]): 0.0006 s⁻¹ |
